# Source: PubChem BioAssay
# RGS4 pot – RGS4 potentiation or activation. HEK293 M3R/inducible RGS4, carbachol calcium flux Fluo4; active compounds read low. B-score at 10 µM. hit rate 0.92% among 310,000. AID 463111;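 active means B-score of the integrated calcium signal more than 4 SD below the library mean, with starting fluorescence not abnormally high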;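 further: negative B-score means reduced calcium response which marks RGS4 activation or potentiation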
#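 System – HEK293 FlpIn-TREx cells, stable M3R, doxycycline-inducible RGS4 · Reagent – ECmax carbachol challenge · Times – compound preincubation 20 min at room temperature before agonist · Technique – Fluo4 fluorescence kinetic imaging of calcium · Measure – B score of integrated Fluo4 ratio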
# MrgX1 PAM – allosterically activates human MrgX1 receptor signaling; Q96LB2; MrgX1-HEK293, Fluo-4 calcium flux, FDSS; active compounds read high; B-score at 10 µM; hit rate 0.63% among 310,000; AID 588675;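 active means plate-corrected calcium response at least 3 library SD above typical, normal starting fluorescence, not activating the receptor alone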;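 further: compound read alongside a low EC10 to EC30 dose of BAM8-22 agonist; peak minus trough fluorescence over baseline measured at the second addition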
# Target sequence (Q96LB2 whole entry, looked up): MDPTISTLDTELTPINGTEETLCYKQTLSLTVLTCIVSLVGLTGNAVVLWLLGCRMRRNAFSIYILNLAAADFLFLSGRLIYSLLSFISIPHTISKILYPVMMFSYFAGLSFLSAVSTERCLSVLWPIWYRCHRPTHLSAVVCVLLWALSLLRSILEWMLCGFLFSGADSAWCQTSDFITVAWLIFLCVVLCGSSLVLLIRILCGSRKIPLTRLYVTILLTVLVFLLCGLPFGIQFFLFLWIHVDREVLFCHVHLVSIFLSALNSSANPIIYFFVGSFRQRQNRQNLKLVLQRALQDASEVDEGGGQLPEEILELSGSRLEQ
# RGS4 block – human RGS4 inhibition; P49798; HEK293 M3R/RGS4 inducible, Fluo-4 calcium flux; active compounds read high; triggered by carbachol at its EC20; B-score at 10 µM; hit rate 0.45% among 310,000;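 active means B-score, a plate-corrected calcium signal, over three deviations above library mean, with baseline fluorescence within five deviations of library mean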;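 further: RGS4 expression induced by doxycycline in cells with stable M3 receptor; B-score is computed from the integrated fluorescence ratio over baseline after carbachol; higher B-score means a larger calcium signal and so more RGS4 inhibition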
# Target sequence (P49798 whole entry, looked up): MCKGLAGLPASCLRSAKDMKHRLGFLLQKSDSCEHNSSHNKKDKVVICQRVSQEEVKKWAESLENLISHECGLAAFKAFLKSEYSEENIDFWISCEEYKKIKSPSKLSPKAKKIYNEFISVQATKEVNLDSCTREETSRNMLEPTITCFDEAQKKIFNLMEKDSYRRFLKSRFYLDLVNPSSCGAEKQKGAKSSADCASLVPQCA
# MrgX1 antag – antagonists of human MrgX1 receptor. Q96LB2. MRGX1-HEK293 calcium flux, Fluo-4, BAM8-22 antagonism; active compounds read low. B-score at 10 µM. hit rate 1.3% among 310,000. AID 588676;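 active means calcium-response B-score plate-corrected more than 3 library SD below zero, starting fluorescence within 5 deviations, no agonist response on first addition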;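 further: peak minus trough fluorescence over baseline after final BAM8-22 challenge near maximal dose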
# MrgX1 ag – human MrgX1 receptor agonism, primary screen | Q96LB2 | MrgX1-HEK293 cells, Fluo-4 calcium fluorescence, agonist mode; active compounds read high | B-score at 10 µM | hit rate 0.44% among 310,000 | AID 588627;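 active means calcium response B-score plate-corrected fluorescence ratio at least 3 library SD, with starting fluorescence B-score inside 5 SD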
#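 Material – MrgX1-expressing HEK293 cells · Input – 15,000 cells seeded per well · Dosing – compound as first of three additions · Times – overnight seeding, then 1 h dark dye loading · Measured by – kinetic Fluo-4 NW fluorescence of intracellular calcium · Read-out – B-scored fluorescence response ratio · Benchmarks – positive and negative control wells on each plate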
# Numbers without * were called inactive; i = inactive; . = no result given. The list is not random: actives were taken first. Their share in the collection is about 3.5%.
SMILES,RGS4 pot,MrgX1 PAM,RGS4 block,MrgX1 antag,MrgX1 ag
C=CCOc1ccc(/C=C2\SC(=Nc3cccnc3)NC2=O)cc1,i,i,i,-4.9*,i
C=CCc1ccccc1OCC(=O)NNC(=S)NCc1ccccc1,-7*,i,i,i,i
O=C(NNC(=S)NC(=O)c1ccccc1)c1ccc([N+](=O)[O-])cc1,i,i,i,i,77*
O/N=C/c1ccn(-c2ccc(Br)cc2)c1,i,i,i,i,i
CCN1CCN(c2ncnc3sc4c(c23)CCC(C)C4)CC1 (stereo not given),i,i,i,i,i
COc1ccccc1C(=O)NCC(=O)OCC(=O)c1cccc2ccccc12,i,i,i,i,i
Cc1nn(S(=O)(=O)c2ccc(Br)cc2)c(C)c1S(=O)(=O)N1CCOCC1,i,i,i,i,i
O=C1NC(=O)/C(=C/c2ccc(-c3cccc([N+](=O)[O-])c3)o2)S1,i,i,i,i,i
O=c1c(-c2ccc(O)cc2)coc2cc(O)ccc12,i,i,i,-7.8*,i
COc1cc(NC(=O)c2ccccc2Cl)c(OC)cc1NC(=O)CN1CCCCC1,i,i,i,i,i
Cc1ccccc1NC(=O)CSc1ccc(-c2ccc(-n3cccn3)cc2)nn1,i,i,i,i,i
CCOCCCNC(=O)C(NC(=O)c1ccccc1O)c1ccc(Cl)cc1 (stereo not given),i,i,i,i,i
CCOC(=O)c1c(C)[nH]c(C(=O)CN2C(=O)NC(CC)(c3ccccc3)C2=O)c1C (stereo not given),i,i,i,i,i
CN1CCN(C(=O)CCCN2C(=O)/C(=C/c3cccc(Br)c3)SC2=S)CC1,-7.2*,.,i,.,.
O=C(N=C1SC2CS(=O)(=O)CC2N1CCc1ccccc1)C1CCCCC1 (stereo not given),i,i,i,i,i
C=C1c2cc(C)ccc2NC(=O)N1c1ccc(C)cc1,i,i,i,i,i
Fc1cccc(Cc2noc(CN3CCCN(C4Cc5ccccc5C4)CC3)n2)c1,-7.5*,i,i,i,i
COc1cc(/C=C2/C(=N)N3C=CSC3=NC2=O)ccc1OCCCOc1ccccc1C,i,i,i,i,i
CNC[C@H](Cc1ccccc1)NC[C@@H](Cc1cccc2ccccc12)NCCc1ccc(C)cc1,-8.2*,i,i,i,i
COc1ccc(OC)c(NC(=O)NC2CCCCCCC2)c1,i,i,i,i,i
Cc1cc(C(=O)N2CCN(S(=O)(=O)c3ccccc3F)CC2)c(C)o1,i,i,i,i,i
COc1cc(/C=N/Nc2nc(-c3ccc(S(=O)(=O)N(C)C)cc3)cs2)ccc1O,-7.4*,i,i,i,i
CN(C)/C=N/NC(=O)C1Cc2c(ccc3ccccc23)O1 (stereo not given),i,i,i,i,i
CC(=O)Nc1scc(C)c1-c1nc2ccccc2s1,i,i,i,i,i
CCOc1ccc(-n2c(=O)[nH]cc(C(=O)Nc3ccc(OC)c(OC)c3)c2=O)cc1,i,i,i,i,i
SMILES,RGS4 pot,MrgX1 PAM,RGS4 block,MrgX1 antag,MrgX1 ag
O=C1NN(c2ccc(Cl)c(Cl)c2)C(=O)/C1=C/c1cccc(OC(=O)c2cccs2)c1,i,i,25*,i,i
CC(Oc1ccccc1)C(=O)Nc1ccc(C(N)=O)cc1 (stereo not given),i,i,i,i,i
COc1ccc(OCC(=O)N2CCN(C(=O)COc3ccc(Br)cc3)CC2)cc1,i,i,i,-4.8*,i
O=C(N/N=C/c1ccc(-c2ccc(Cl)c(C(=O)O)c2)o1)c1cc2c(ccc3ccccc32)o1,i,i,i,-9.8*,i
O=C(O)c1ccc(CSc2nc(-c3ccc(Cl)cc3)cc(C(F)(F)F)n2)cc1,-7.5*,i,i,i,i
COc1ccc(-c2csc(NC(=O)c3ccc(OCC(=O)N4CCOCC4)c(OC)c3)n2)cc1,i,i,i,-5.1*,i
CCNC(=O)C(=O)NCC1OCCCN1S(=O)(=O)c1cccs1 (stereo not given),i,i,i,i,i
Fc1ccc(NC(=S)NCCc2ccc(Cl)cc2)cc1,i,i,i,i,i
CC(C)c1ccc(-c2csc(NC(=O)c3cccs3)c2C(=O)O)cc1,i,19*,i,-6.8*,i
Cc1cccc(-n2c(C)cc(/C=N/n3cnnc3)c2C)c1,-7.3*,i,i,i,i
Cc1ccc(C(=O)NNC(=O)c2ccc(SCC3CCCO3)c([N+](=O)[O-])c2)cc1 (stereo not given),i,i,i,-6.7*,i
CCOC(=O)C1CCCN(C(=O)c2ccc(-c3ccc([N+](=O)[O-])cc3)o2)C1 (stereo not given),-9*,i,i,i,i
Cc1cc(Br)ccc1OCCOCCN1CCCC1,i,i,i,i,i
Cc1ccc(S(C)(=O)=O)cc1C(=O)N1CC(C(N)=O)Oc2ccccc21 (stereo not given),i,i,i,i,i
Oc1ccccc1C1CCCCC1c1ccccc1 (stereo not given),i,i,i,i,i
O=C(Nc1cccc(NC(=O)c2ccc(-c3cccc(Br)c3)o2)c1)c1ccco1,-8.9*,i,i,i,i
CCOC(=O)c1cnc2c(C(=O)OC)cccc2c1NCc1cccnc1,-7*,i,i,i,i
CCOC(=O)C1=C(COC(=O)CCOc2ccccc2C)NC(=O)NC1C (stereo not given),i,i,i,i,i
Cn1cc([N+](=O)[O-])c(C(=O)NNC(=O)c2ccc([N+](=O)[O-])cc2)n1,i,i,i,-5.4*,i
COc1cc(C(=O)NC(=S)Nc2ccc(Cl)cn2)cc(OC)c1OC,i,i,i,i,i
CCc1nc2ccccc2c(=O)n1NC(=O)c1c(O)c2ccccc2n(CC)c1=O,i,12*,i,i,i
COc1ccc(N=C2S/C(=C\c3ccc(Cl)c([N+](=O)[O-])c3)C(=O)N2CCN(C)C)cc1,i,i,13*,i,i
COc1ccc(S(=O)(=O)NNC(=O)Nc2ccc(F)cc2F)c(OC)c1,i,i,i,i,i
CCOC(=O)Cc1csc(NC(=O)c2cccc(Cl)c2)n1,i,i,i,i,i
Cc1ccc(S(=O)(=O)N2[C@@H](c3ccccc3)C(C(=O)O)=CC[C@H]2c2cccc(C)c2)cc1,.,i,.,i,i
